Data reported in article PMC8883746 (Journal of medicinal chemistry, 2021).
Where two headings read alike, the source gives them in different places.

Columns and labels:
[1] = system: r(CCUG)12–MBNL1 complex; experiment: TR-FRET assay measuring disruption of a preformed r; type: biochemical; conditions: read-out: IC50 for disrupting the r(CCUG)12–MBNL1 complex, in vitro
Summary of the method: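 5′-Biotinylated r(CCUG)12 was folded at 60 °C for 5 min in 20 mM HEPES pH 7.5 with KCl and NaCl. It was then brought into assay buffer with 2 mM MgCl2, 2 mM CaCl2, 5 mM DTT, 0.1% BSA and 0.5% Tween-20. MBNL1-His6 was added (final 60 nM protein, 80 nM RNA) for 15 min, then varying compound concentrations for 15 min. Streptavidin-XL665 (40 nM) and anti-His6-Tb (0.44 ng/μL) were added for 30 min at room temperature. The F545/F665 ratio, with excitation at 345 nm, was fitted to a Hill equation.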

[2] = system: RNA containing a single 2 × 2 CU/UC internal loop, r(5′-GACAGCCUGCUGUC-3′); experiment: NMR spectroscopy; type: binding; conditions: for shifts of RNA H6 and H8 proton resonances in 1D NMR: RNA with one 2×2 CU/UC internal loop; for binding to the RNA by waterLOGSY spectra: positive phase signals in the presence of RNA, 20:1 compound:RNA
Summary of the method: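 1D spectra were run on 100 μM RNA in D2O with compound titrated at 0.5–2.0 molar ratios. WaterLOGSY used 300 μM compound alone or with 15 μM RNA in H2O/5% D2O, phased so non-binders give negative NOEs. All spectra at 25 °C.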

[3] = system: DM2 patient-derived fibroblasts; experiment: Cell viability; type: cell-based; conditions: 5 μM, 48 h
Summary of the method: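 Cells were treated in 96-well plates for 48 h. CellTiter-Glo reagent was added, plates sat 10 min at room temperature, and luminescence was read. n = 6 replicates in one independent experiment.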

[4] = system: IR exon 11 splicing; type: cell-based; conditions: DM2 patient-derived fibroblasts; for rescue of IR exon 11 splicing (percent rescue): 1 μM
Summary of the method: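 DM2 patient-derived fibroblasts were treated at ~40% confluency in 6-well plates for 48 h. About 1 μg of total RNA was reverse transcribed. PCR ran 35 cycles (95/58/72 °C), and products were resolved on a 2% agarose gel, stained with ethidium bromide and quantified. Percent rescue = (untreated DM2 exclusion − treated exclusion)/(untreated DM2 exclusion − untreated WT exclusion) × 100.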

[5] = target: base-paired RNA that does not contain internal loops; experiment: Microscale thermophoresis; type: binding; conditions: read-out: Kd for base pair control RNA; MST
Summary of the method: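 Cy5-labelled base-paired control RNA, GCG(CCUG)7(GCAG)5CGC, was used at 5 nM in 8 mM Na2HPO4 pH 7.0, 185 mM NaCl and 1 mM EDTA, folded at 60 °C for 5 min. It was mixed with 1:1 serial compound dilutions (0.05% Tween-20 final) and held 30 min at room temperature. MST settings: 80% power, 30 s laser-on. Kd came from a quadratic fit, averaged over two independent experiments.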

[6] = system: r(CCUG)exp–MBNL1 nuclear foci; type: cell-based; conditions: 5 μM, DM2 patient-derived fibroblasts; untreated 7 ± 1
[7] = system: MAP4K4 exon 22a splicing; experiment: MAP4K4 exon 22a splicing; type: cell-based; conditions: NOVA-dependent splicing event
[8] = system: CNBP intron 1; experiment: CNBP intron 1 abundance by RT-qPCR in DM2 patient-derived fibroblasts; type: cell-based; conditions: doses of 5 and 1 μM
Summary of the method: (§1)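 DM2 patient-derived fibroblasts were grown in DMEM/high glucose with 20% FBS at 37 °C and 5% CO2. Cells in 6-well plates were treated in growth medium at 40% confluency for 48 h. About 1 μg of total RNA was reverse transcribed, then run in SYBR Green qPCR. Abundance was normalized to GAPDH across 2 independent experiments.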

[9] = system: CNBP mature mRNA; experiment: CNBP mature mRNA levels by RT-qPCR in DM2 patient-derived fibroblasts; type: cell-based
Summary of the method: as §1

[10] = system: CNBP intron 1; experiment: CNBP intron 1 levels in wild-type fibroblasts; type: cell-based
Summary of the method: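 Wild-type donor fibroblasts (GM07492) were grown in MEM with 10% FBS and Glutagro at 37 °C and 5% CO2. Cells were treated at 40% confluency for 48 h. About 1 μg of total RNA was reverse transcribed and run in SYBR Green qPCR. Relative abundance was normalized to GAPDH.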

[11] = system: IR exon 11 inclusion; experiment: IR exon 11 inclusion in wild-type fibroblasts; type: cell-based
Summary of the method: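 Wild-type donor fibroblasts (GM07492) were grown in MEM with 10% FBS and treated at ~40% confluency for 48 h. About 1 μg of total RNA was reverse transcribed. PCR ran 35 cycles (95 °C 30 s, 58 °C 30 s, 72 °C 1 min). Products were separated on a 2% agarose gel, stained with ethidium bromide, and percent exon 11 exclusion was quantified by densitometry.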

| Compound | IC50 [1] [µM] | shifts of RNA H6 and H8 proton resonances in 1D NMR [2] | binding to the RNA by waterLOGSY spectra [2] | further results |
| --- | --- | --- | --- | --- |
| Cc1ccc2nc(Nc3ccc4nc(N5CCOCC5)sc4c3)nc(NCCCO)c2c1 [compound 72, 3-((6-methyl-2-((2-morpholinobenzo[d]thiazol-6-yl)amino)quinazolin-4-yl)amino)propan-1-ol] | < 5 | – | – | – |
| Cc1ccc2nc(Nc3ccc4nc(NC5CCN(Cc6ccccc6)CC5)sc4c3)nc(NCCCO)c2c1 [compound 71, 3-((2-((2-((1-benzylpiperidin-4-yl)amino)benzo[d]thiazol-6-yl)amino)-6-methylquinazolin-4-yl)amino)propan-1-ol] | < 5 | – | – | – |
| CN(C)c1ccc(Nc2nc(NCCCO)c3ccccc3n2)cc1 [compound 4] | – | Significant shifts in resonances | bound to the RNA | – |
| Cc1ccc2nc(Nc3ccc4nc(NCCN5CCOCC5)sc4c3)nc(NCCCO)c2c1 [compound 74, 3-((6-methyl-2-((2-((2-morpholinoethyl)amino)benzo[d]thiazol-6-yl)amino)quinazolin-4-yl)amino)propan-1-ol] | < 5 | – | – | – |
| Cc1ccc2nc(Nc3ccc4c(c3)OCCO4)nc(NCCCO)c2c1 [compound 58, 3-((2-((2,3-dihydrobenzo[b][1,4]dioxin-6-yl)amino)-6-methylquinazolin-4-yl)amino)propan-1-ol] | 12.7 ± 0.2 | – | – | – |
| CC(=O)Nc1ccc(Nc2nc(NCC3CCCO3)c3ccccc3n2)cc1 (centres unmarked) [compound 5] | – | Significant shifts in resonances | bound to the RNA | – |
| Cc1ccc2nc(Nc3ccc4nc(NCC(C)(C)O)sc4c3)nc(NCCCO)c2c1 [compound 78, 3-((2-((2-((2-hydroxy-2-methylpropyl)amino)benzo[d]thiazol-6-yl)amino)-6-methylquinazolin-4-yl)amino)propan-1-ol] | < 5 | – | – | toxicity in DM2 patient-derived fibroblasts [3]: no toxicity; rescue of IR exon 11 splicing ([4]; 5 μM, 48 h): significantly improved IR splicing |
| Cc1ccc2nc(Nc3ccc4nc(NCC(C)C)sc4c3)nc(NCCCO)c2c1 [compound 73, 3-((2-((2-(isobutylamino)benzo[d]thiazol-6-yl)amino)-6-methylquinazolin-4-yl)amino)propan-1-ol] | < 5 | – | – | – |
| Cc1ccc2nc(Nc3ccc4nc(N5CCN(C)CC5)sc4c3)nc(NCCCO)c2c1 [compound 82, 3-((6-methyl-2-((2-(4-methylpiperazin-1-yl)benzo[d]thiazol-6-yl)amino)quinazolin-4-yl)amino)propan-1-ol] | < 5 | – | – | – |
| Cc1ccc2nc(Nc3ccc4nc(C)sc4c3)nc(NCCCO)c2c1 [compound 63, 3-((6-methyl-2-((2-methylbenzo[d]thiazol-6-yl)amino)quinazolin-4-yl)amino)propan-1-ol] | 2.2 ± 0.5 | – | – | toxicity in DM2 patient-derived fibroblasts [3]: no toxicity; rescue of IR exon 11 splicing (percent rescue) ([4]; 48 h): 33 ± 5%; rescue of IR exon 11 splicing ([4]; 5 μM, 48 h): significantly improved IR splicing; Kd [5]: > 20 µM; number of r(CCUG)exp–MBNL1 nuclear foci per cell [6]: 5 ± 0.5; effect on MAP4K4 exon 22a splicing [7]: did not affect; abundance of CNBP intron 1 [8]: significantly reduced; levels of CNBP mature mRNA [9]: did not affect; effects on CNBP intron 1 levels [10]: no effects were observed; effect on IR exon 11 inclusion [11]: did not affect |
| COc1ccc(Nc2nc(NCCCO)c3ccccc3n2)cc1 [compound 3] | – | Significant shifts in resonances | bound to the RNA | – |
| Cc1ccc2nc(Nc3ccc4nc(NCCN(C)C)sc4c3)nc(NCCCO)c2c1 [compound 79, 3-((2-((2-((2-(dimethylamino)ethyl)amino)benzo[d]thiazol-6-yl)amino)-6-methylquinazolin-4-yl)amino)propan-1-ol] | < 5 | – | – | toxicity in DM2 patient-derived fibroblasts [3]: no toxicity; rescue of IR exon 11 splicing ([4]; any concentration studied): did not significantly rescue splicing |
| OCCCNc1nc(Nc2ccc3c(c2)OCCO3)nc2ccccc12 [compound 7, 3-((2-((2,3-dihydrobenzo[b][1,4]dioxin-6-yl)amino)quinazolin-4-yl)amino)propan-1-ol] | – | Significant shifts in resonances | bound to the RNA | rescue of IR exon 11 splicing (percent rescue) ([4]; 48 h): 12 ± 5% |
